Experimental data: ChEMBL document CHEMBL3286282, “Synthesis and antiproliferative activity of novobiocin analogues as potential hsp90 inhibitors” (Eur J Med Chem, 2014)
Each block holds one molecule with its values, some of them ahead of it. The source made the active and inactive calls. No cut-off for these calls is given here.

What was measured:
[1] = test system: MCF7; experiment: Antiproliferative activity against ER-positive human MCF7 cells assessed as cell viability at 0.1 mM after 72 hrs by MTT assay; assay type: functional; conditions: MCF7, 72 h, read-out: Activity
Summary of the method: (§1)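 MCF-7 (ER-positive) cells in DMEM with 2 mM L-glutamine, penicillin/streptomycin and 10% charcoal-treated FCS, seeded at 2500-5000 cells/well. Drugs added 24 h later in serial dilutions from 10 mM DMSO stocks, then exposed 72 h. MTT (500 µg/mL) for 3 h at 37 °C, formazan dissolved in DMSO, A570 read minus A650. Sextuplicates, three experiments.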

[2] = test system: MCF7; experiment: Growth inhibition of ER-positive human MCF7 cells after 72 hrs by MTT assay; assay type: functional; conditions: MCF7, 72 h; summary of the method: as §1
[3] = Retardation factor of the compound using Et2O as solvent system; assay type: physicochemical
[4] = molecular target: Heat shock protein HSP 90-beta (Homo sapiens) (UniProt P08238); experiment: Inhibition of HSP90 in human MCF7 cells assessed as ER-alpha degradation at 100 uM after 24 hrs by western blot analysis; assay type: cell-based
Heat shock protein HSP 90-beta (Homo sapiens), sequence (P08238 whole entry): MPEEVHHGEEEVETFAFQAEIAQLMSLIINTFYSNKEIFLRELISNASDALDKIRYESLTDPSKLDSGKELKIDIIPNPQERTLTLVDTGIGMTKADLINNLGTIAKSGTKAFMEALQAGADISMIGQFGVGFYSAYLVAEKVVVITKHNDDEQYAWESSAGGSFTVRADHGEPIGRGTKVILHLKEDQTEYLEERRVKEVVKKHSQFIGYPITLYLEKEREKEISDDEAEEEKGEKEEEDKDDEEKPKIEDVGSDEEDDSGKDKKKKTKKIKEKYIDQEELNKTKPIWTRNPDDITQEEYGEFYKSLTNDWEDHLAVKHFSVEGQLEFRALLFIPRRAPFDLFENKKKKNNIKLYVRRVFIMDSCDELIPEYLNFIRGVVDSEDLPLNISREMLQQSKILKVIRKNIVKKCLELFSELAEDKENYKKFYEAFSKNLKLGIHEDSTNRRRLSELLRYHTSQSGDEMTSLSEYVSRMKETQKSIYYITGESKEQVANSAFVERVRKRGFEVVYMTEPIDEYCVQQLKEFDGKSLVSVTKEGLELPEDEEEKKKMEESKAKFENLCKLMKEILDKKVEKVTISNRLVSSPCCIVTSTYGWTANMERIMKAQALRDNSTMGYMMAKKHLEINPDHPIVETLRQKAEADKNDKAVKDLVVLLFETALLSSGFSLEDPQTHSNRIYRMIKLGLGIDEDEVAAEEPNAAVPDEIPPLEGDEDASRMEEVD
Summary of the method: (§2)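 MCF-7 cells grown to 50% confluence, exposed to 100 µM for 24 h with or without MG132 (5 µM). Lysed in Tris-HCl pH 7.5/NaCl/EGTA/Triton X-100 buffer with phosphatase and protease inhibitors. 20 µg protein run on SDS-PAGE. ERα probed with D12 monoclonal antibody (1 µg/mL, overnight 4 °C), detected by biotin/avidin-peroxidase. Nonspecific band used as loading control; DMSO as vehicle.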

[5] = molecular target: Heat shock protein HSP 90-beta (Homo sapiens) (UniProt P08238); experiment: Inhibition of HSP90 in human MCF7 cells assessed as ER-alpha degradation at 100 uM after 24 hrs by western blot analysis in presence of proteasome inhibitor MG132; assay type: cell-based; summary of the method: as §2
[6] = Retardation factor of the compound using CH2Cl2/AcOEt at ratio of 95:5 as solvent system; assay type: physicochemical
[7] = Retardation factor of the compound using CH2Cl2/c-hexane at ratio of 9:1 as solvent system; assay type: physicochemical
[8] = Retardation factor of the compound using CH2Cl2 as solvent system; assay type: physicochemical
[9] = Retardation factor of the compound using CH2Cl2/AcOEt at ratio of 9:1 as solvent system; assay type: physicochemical

GI50 [2]: 67 µM | Rf [3]: 0.3 | ER-alpha degradation (active/inactive) [4]: Active
SMILES: Cc1c(O)ccc2c(OS(=O)(=O)c3ccc4ccccc4c3)c(NC(=O)c3ccc4c(c3)CCC(C)(C)O4)c(=O)oc12
viability at 100 µM [1]: 33%

inhibition [5]: inactive | ER-alpha degradation (active/inactive) [4]: Active
SMILES: Cc1ccc(S(=O)(=O)Oc2c(NC(=O)c3ccc4c(c3)CCC(C)(C)O4)c(=O)oc3c(C)c(O)ccc23)cc1

Rf [6]: 0.5
SMILES: C#Cc1cc2c(OS(=O)(=O)c3ccc(C)cc3)c(NC(=O)c3ccc4c(c3)CCC(C)(C)O4)c(=O)oc2c(C)c1OC
viability at 100 µM [1]: 82%

Rf [7]: 0.1
SMILES: COc1c(C#Cc2ccccc2)cc2c(OS(=O)(=O)c3ccc(C)cc3)c(NC(=O)c3ccc4c(c3)CCC(C)(C)O4)c(=O)oc2c1C
viability at 100 µM [1]: 90%

Rf [8]: 0.27
SMILES: COc1ccc(-c2cc3c(OS(=O)(=O)c4ccc(C)cc4)c(NC(=O)c4ccc5c(c4)CCC(C)(C)O5)c(=O)oc3c(C)c2OC)cc1
viability at 100 µM [1]: 89%

Rf [6]: 0.48
SMILES: COc1cc(C#Cc2cc3c(OS(=O)(=O)c4ccc(C)cc4)c(NC(=O)c4ccc5c(c4)CCC(C)(C)O5)c(=O)oc3c(C)c2OC)cc(OC)c1OC
viability at 100 µM [1]: 92%

Rf [8]: 0.2
SMILES: COc1ccc(C#Cc2cc3c(OS(=O)(=O)c4ccc(C)cc4)c(NC(=O)c4ccc5c(c4)CCC(C)(C)O5)c(=O)oc3c(C)c2OC)cc1
viability at 100 µM [1]: 89%

GI50 [2]: 260 µM
SMILES: CO[C@@H]1[C@@H](OC(N)=O)[C@@H](O)[C@H](Oc2ccc3c(O)c(NC(=O)c4ccc(O)c(CC=C(C)C)c4)c(=O)oc3c2C)OC1(C)C [NOVOBIOCIN]

Rf [9]: 0.23
SMILES: Cc1c(O)ccc2c(OS(=O)(=O)c3cccs3)c(NC(=O)c3ccc4c(c3)CCC(C)(C)O4)c(=O)oc12
viability at 100 µM [1]: 62%
